How the values were obtained:
Mus musculus [1] = assay: Toxicity in BDF1 mouse allografted with mouse L1210 cells at 100 mg/kg, ip administered on day 2 and 6; format: organism-based; set-up: dose 100 mg/kg, route intraperitoneal; conditions: in vivo
Summary of the method: (§1)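 BDF1 mice implanted ip on day 0 with L1210 lymphoid leukemia cells. Compound given ip as a suspension in saline, saline with Tween 80, or Klucel (HPC), with injections every fourth day. Multiple dose levels 400, 200 and 100 mg/kg; three- or six-mouse groups. Toxicity scored as survivors per animals started, recorded on day 5.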

[2] = target: Lactoylglutathione lyase (Saccharomyces cerevisiae); assay: Competitive inhibition of yeast glyoxalase-1 using methylglyoxal and glutathione as substrate by Lineweaver-Burk plot analysis
L1210 [3] = assay: Antitumor activity against mouse L1210 cells allografted in BDF1 mouse assessed as increase in host survival time at 100 mg/kg, ip administered on day 2 and 6 relative to control; format: functional; conditions: route intraperitoneal
Summary of the method: (§2)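 BDF1 mice received ip L1210 lymphoid leukemia cells on day 0. Compounds were then given ip in saline, saline/Tween 80, or Klucel vehicle, repeated every fourth day at a fixed dose from the 400, 200, 100 mg/kg series. Assays used three or six mice, with vehicle-treated controls. T/C % is treated over control mean survival time, expressed as percent.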

L1210 [4] = assay: Antitumor activity against mouse L1210 cells allografted in BDF1 mouse assessed as increase in host survival days at 100 mg/kg, ip administered on day 2 and 6 relative to control; format: functional; conditions: route intraperitoneal
Summary of the method: (§3)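 L1210 lymphoid leukemia cells were implanted ip in BDF1 mice on day 0. Compounds were given ip as suspensions in saline, saline with Tween 80, or Klucel (hydroxypropylcellulose). Injections were repeated every fourth day at the same dose. Groups had three or six mice, and controls received vehicle only. The read-out was mean survival time in days for treated and control animals.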

[5] = target: Lactoylglutathione lyase (Saccharomyces cerevisiae); assay: Inhibition of yeast glyoxalase-1 using methylglyoxal and glutathione as substrate; conditions: read-out: I50
Mus musculus [6] = assay: Toxicity in BDF1 mouse allografted with mouse L1210 cells at 200 mg/kg, ip administered on day 2 and 6; format: organism-based; set-up: dose 200 mg/kg, route intraperitoneal; conditions: in vivo; summary of the method: as §1
L1210 [7] = assay: Antitumor activity against mouse L1210 cells allografted in BDF1 mouse assessed as increase in host survival time at 200 mg/kg, ip administered on day 2 and 6 relative to control; format: functional; conditions: route intraperitoneal; summary of the method: as §2
L1210 [8] = assay: Antitumor activity against mouse L1210 cells allografted in BDF1 mouse assessed as increase in host survival days at 200 mg/kg, ip administered on day 2 and 6 relative to control; format: functional; conditions: route intraperitoneal; summary of the method: as §3
Mus musculus [9] = assay: Toxicity in BDF1 mouse allografted with mouse L1210 cells at 100 mg/kg, ip administered on day 1; format: organism-based; set-up: dose 100 mg/kg, route intraperitoneal; conditions: in vivo; summary of the method: as §1
L1210 [10] = assay: Antitumor activity against mouse L1210 cells allografted in BDF1 mouse assessed as increase in host survival days at 100 mg/kg, ip administered on day 1 relative to control; format: functional; conditions: route intraperitoneal
L1210 [11] = assay: Antitumor activity against mouse L1210 cells allografted in BDF1 mouse assessed as increase in host survival time at 100 mg/kg, ip administered on day 1 relative to control; format: functional; conditions: route intraperitoneal
L1210 [12] = assay: Antitumor activity against mouse L1210 cells allografted in BDF1 mouse assessed as increase in host survival days at 200 mg/kg, ip administered on day 1, 5, and 9 relative to control; format: functional; conditions: route intraperitoneal; summary of the method: as §3
L1210 [13] = assay: Antitumor activity against mouse L1210 cells allografted in BDF1 mouse assessed as increase in host survival time at 200 mg/kg, ip administered on day 1, 5, and 9 relative to control; format: functional; conditions: route intraperitoneal; summary of the method: as §2
Mus musculus [14] = assay: Toxicity in BDF1 mouse allografted with mouse L1210 cells at 200 mg/kg, ip administered on day 1, 5, and 9; format: organism-based; set-up: dose 200 mg/kg, route intraperitoneal; conditions: in vivo; summary of the method: as §1
Mus musculus [15] = assay: Toxicity in BDF1 mouse allografted with mouse L1210 cells at 100 mg/kg, ip administered on day 1, 5, and 9; format: organism-based; set-up: dose 100 mg/kg, route intraperitoneal; conditions: in vivo; summary of the method: as §1
L1210 [16] = assay: Antitumor activity against mouse L1210 cells allografted in BDF1 mouse assessed as increase in host survival time at 100 mg/kg, ip administered on day 1, 5, and 9 relative to control; format: functional; conditions: route intraperitoneal; summary of the method: as §2
L1210 [17] = assay: Antitumor activity against mouse L1210 cells allografted in BDF1 mouse assessed as increase in host survival days at 100 mg/kg, ip administered on day 1, 5, and 9 relative to control; format: functional; conditions: route intraperitoneal; summary of the method: as §3
L1210 [18] = assay: Antitumor activity against mouse L1210 cells allografted in BDF1 mouse assessed as increase in host survival days at 400 mg/kg, ip administered on day 1 relative to control; format: functional; conditions: route intraperitoneal
L1210 [19] = assay: Antitumor activity against mouse L1210 cells allografted in BDF1 mouse assessed as increase in host survival time at 400 mg/kg, ip administered on day 1 relative to control; format: functional; conditions: route intraperitoneal
Mus musculus [20] = assay: Toxicity in BDF1 mouse allografted with mouse L1210 cells at 400 mg/kg, ip administered on day 1; format: organism-based; set-up: dose 400 mg/kg, route intraperitoneal; conditions: in vivo; summary of the method: as §1

Compound: CCCCSC(=O)C(C)O (stereo not given)
- Activity (Mus musculus [1]): Toxic
- Ki [2]: 12.9 mM
- Time (L1210 [3]): 10 days
- T/C (L1210 [4]): 99%
- IC50 [5]: 16.5 mM

Compound: CC(O)C(=O)SCc1ccccc1 (stereo not given)
- Activity (Mus musculus [6]): Toxic
- Time (L1210 [7]): 10.3 days
- Ki [2]: 5.5 mM
- T/C (L1210 [8]): 98%
- IC50 [5]: 7.1 mM

Compound: CCCCSC(=O)C(O)c1ccccc1 (stereo not given)
- Ki [2]: 29.6 mM
- Activity (Mus musculus [9]): Toxic
- T/C (L1210 [10]): 105%
- IC50 [5]: 37.8 mM
- Time (L1210 [11]): 9.8 days

Compound: O=C(SCc1ccccc1)C(O)c1ccccc1 (stereo not given)
- T/C (L1210 [12]): 100%
- Ki [2]: 6.3 mM
- Time (L1210 [13]): 10.7 days
- Activity (Mus musculus [14]): Toxic
- IC50 [5]: 8.1 mM

Compound: COC(=O)CSC(=O)C(O)c1ccccc1 (stereo not given)
- T/C (L1210 [12]): 103%
- Ki [2]: 8.2 mM
- Time (L1210 [13]): 10.5 days
- Activity (Mus musculus [14]): Toxic
- IC50 [5]: 10.5 mM

Compound: CCCCOC(=O)CSC(=O)C(O)c1ccccc1 (stereo not given)
- Activity (Mus musculus [15]): Toxic
- Ki [2]: 34.7 mM
- Time (L1210 [16]): 10.2 days
- T/C (L1210 [17]): 105%
- IC50 [5]: 44.5 mM

Compound: COC(=O)CCSC(=O)C(O)c1ccccc1 (stereo not given)
- Ki [2]: 38.6 mM
- T/C (L1210 [18]): 105%
- Time (L1210 [19]): 9.8 days
- Activity (Mus musculus [20]): Toxic
- IC50 [5]: 49.6 mM
